Compound activity (PubChem BioAssay)
CHRM5 agonist: agonists of human muscarinic M5 receptor (CHRM5) | CHO-K1 hM5 cells, Fluo-8 calcium fluorescence; 0% DMSO wells, 100% maximal acetylcholine response | activation, % at 3 µM | actives 0.19% (n = 360,000) | P08912;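 active = activation above the run's mean over test compounds plus 3 SD, cut at about 23% in these data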;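 note: signal is peak over basal fluorescence ratio across the kinetic read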
CHRM1 agonist: human M1 muscarinic receptor agonism. activation, % at 3 µM. CHO-K1 hM1, Fluo-8 calcium fluorescence, agonist mode; 0% DMSO, 100% acetylcholine EC100. actives 0.33% (n = 360,000). P11229. AID 588814;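 active = activation above the run's mean compound activation plus 3 SD, cut at about 16% in these data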;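 note: peak over basal fluorescence ratio within a 140 s kinetic read after compound addition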
Target sequence (P11229 whole entry, looked up): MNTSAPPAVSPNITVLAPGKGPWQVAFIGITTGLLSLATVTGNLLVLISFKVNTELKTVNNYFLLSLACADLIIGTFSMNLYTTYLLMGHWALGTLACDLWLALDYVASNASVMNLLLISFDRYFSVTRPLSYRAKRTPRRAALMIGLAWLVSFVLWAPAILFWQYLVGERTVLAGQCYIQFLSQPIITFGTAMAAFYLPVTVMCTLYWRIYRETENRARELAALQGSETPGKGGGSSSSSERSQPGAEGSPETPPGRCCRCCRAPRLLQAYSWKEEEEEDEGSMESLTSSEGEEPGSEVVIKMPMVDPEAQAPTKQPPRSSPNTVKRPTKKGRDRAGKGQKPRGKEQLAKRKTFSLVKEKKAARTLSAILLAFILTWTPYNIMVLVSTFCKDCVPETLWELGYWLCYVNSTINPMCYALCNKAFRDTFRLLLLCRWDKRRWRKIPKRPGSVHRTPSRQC
M5 PAM: potentiates acetylcholine response at human M5 receptor; CHO-K1 hM5, Fluo-8 calcium, ACh EC20 PAM; 0% = ACh EC20, 100% = ACh EC100; activation, % at 3 µM; actives 0.3% (n = 360,000);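 active = activation above the run cutoff, the mean activation of all test compounds plus 3 SD, cut at about 18% in these data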
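Probe or stimulus: acetylcholine, EC20 level; Assay system: human M5 receptor in CHO-K1 cells; Schedule: compound preincubation 140 s before EC20 acetylcholine addition; Technique: intracellular calcium via Fluo-8 fluorescence; Dosing: single-point, 3 µM nominal; Read-out basis: percent activation from peak-over-basal fluorescence ratio, scaled EC20-to-EC100 acetylcholine; Repeats: one well per compound, no replicates.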
M5 antag: antagonists of human muscarinic M5 receptor (CHRM5); P08912; CHO-hM5 cells, Fluo-8 calcium fluorescence, ACh EC80; inhibition, % at 3 µM; actives 0.59% (n = 360,000); AID 624040;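 active = inhibition above a per-plate cutoff, the mean of that plate's test compounds plus 3 SD, cut at about 27% in these data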
M1 antag: blocks human M1 muscarinic receptor | P11229 | CHO-K1 hM1, Fluo-8 calcium fluorescence, ACh EC80 antagonist | inhibition, % at 3 µM | actives 1.3% (n = 360,000);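 active = percent inhibition above its own plate's cutoff, namely the mean of that plate's compound wells plus 3 SD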;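 note: peak over basal fluorescence ratio during 140 s after agonist addition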
M1 PAM: positive allosteric modulators of human M1 muscarinic receptor; P11229; CHO-K1 hM1, Fluo-8 calcium fluorescence, ACh EC20; 0% = ACh EC20, 100% = maximal ACh; activation, % at 3 µM; actives 0.088% (n = 360,000); AID 588819; in the data active = activation above about 19%, passing the limit was not always enough
Large screens that a line does not name were inactive; ! = a repeat was not active. Most compounds without a hit are left out; they make up all but 2% or so of the library.

c1ccc(CNc2nc(-c3ccccc3)nc3ccccc23)cc1	none
Cc1ccc(C(=O)NC(=S)NNC(=O)c2ccccc2)cc1	CHRM5 agonist 40, CHRM1 agonist 36
c1ccc(-n2nnnc2Oc2ccc(-c3nnco3)cc2)cc1	CHRM5 agonist 84, M5 antag 79
Cc1ccc(S(=O)(=O)NC(=O)NC2=NC(C)(C)N(c3ccc(Cl)c(Cl)c3)C(N)=N2)cc1	none
O=C1CCC(C(=O)N2CCCC2)CN1Cc1cccc(C(F)(F)F)c1 (stereo not given)	none
CCN(CC(=O)Nc1cc(Cl)ccc1C)C(=O)C1CCN(c2ncnc3sc(C)c(C)c23)CC1	M5 antag 27, M1 antag 37
O=C(NNC(=S)NC(=O)c1ccc(Br)cc1)c1ccc([N+](=O)[O-])cc1	CHRM1 agonist 47
Cc1ccc(C)c(-c2cc(C(=O)Nc3nccs3)c3ccccc3n2)c1	M1 antag 33
COc1c(F)c(F)c(C(=O)Nc2ccccc2N2CCN(C(C)=O)CC2)c(F)c1F	none
COc1ccc(C(CCNCc2ccc(N(C)C)cc2)C(C)C)cc1 (stereo not given)	M1 antag 39
O=C(Nc1cccc(OC(F)(F)F)c1)C1Cc2c(-c3ccco3)ccnc2O1 (stereo not given)	none
COc1ccccc1CNC(=O)C1COc2ccccc2O1 (stereo not given)	none
Cc1ccc(C(=O)NNC(=S)NC(=O)c2ccc(Cl)cc2Cl)cc1	CHRM5 agonist 77, CHRM1 agonist 105, M1 antag 46
C=CC[C@H](CC(=O)N(CCO)Cc1ccccc1)C(=O)NC[C@H](OC(=O)[C@@H](CC=C)Cc1ccc(F)cc1)c1ccccc1	M1 antag 43
CCC(=O)N1CCc2cc(Br)cc(S(=O)(=O)NCC3CCCO3)c21 (stereo not given)	none
CC1(Oc2ccc(CC#N)cc2)CCN(Cc2ccc(-n3ccnc3)cc2)C1 (stereo not given)	none
CC1CN(C(=O)c2ccc(S(=O)(=O)Nc3cccc(C(F)(F)F)c3)cc2)CC(C)O1 (stereo not given)	CHRM5 agonist 28, CHRM1 agonist 25
O=C(NC1CCCCC1)C(c1ccnc2ccccc12)n1c(=O)c(-c2ccccc2)nc2ccccc21 (stereo not given)	none (no result: CHRM1 agonist, M1 antag, M1 PAM)
CC1(C(=O)Nc2ccc3c(c2)OCCO3)CN(S(C)(=O)=O)CC(=O)N1Cc1cccs1 (stereo not given)	none (no result: CHRM1 agonist, M1 antag, M1 PAM)
CCn1c(C)cc2c(c1=O)C(c1ccc3c(c1)OCO3)C(C#N)=C(N)O2 (stereo not given)	M1 antag 66
COc1ccc(N(CC(=O)NCCc2ccccc2)C(=O)c2csnn2)cc1	M5 antag 32
CC1CCN(CC(=O)N2c3ccccc3CCc3ccccc32)CC1	M1 antag 72
Cc1ccsc1C(=O)N1CCC1(C)C(=O)NCC(C)(C)C (stereo not given)	none
COc1ccccc1OCCCCN1CCN(c2ccccc2OC)CC1	none
Cc1ccc(NC(=O)CN2CCN(C(=O)c3ccco3)CC2)cc1	none
CC1(C)NC(=O)N(CCC(=O)Nc2ccc(C(C)(C)C)cc2)C1=O	none
O=C(O)c1cccc(-n2c(/C=C/c3ccccc3)nc3ccccc3c2=O)c1	none
C(=C\c1ccccc1)/CN1CCN(C(c2cc3ccccc3o2)c2nnnn2C2CCCC2)CC1 (stereo not given)	none
Oc1c(N=Nc2ccccn2)ccc2ccccc12	M5 antag 33
CSc1ccc(C(=O)C2CCCN(Cc3ccc(N4CCNC4=O)cc3)C2)cc1 (stereo not given)	M1 antag 97
COc1ccc(Oc2nnnn2-c2ccccc2)cc1	none
Cc1ccc(NC(=O)Nc2ccc(F)c(Cl)c2)cc1	M1 antag 36
CCCN(C(=O)COC(=O)Cn1c(=O)oc2ccccc21)c1c(N)n(Cc2ccccc2)c(=O)[nH]c1=O	none
Cc1cc(Nc2ccc(Cl)cc2)nc(NCc2ccccc2)n1	none
COc1ccc(/C=N/N=C2/NC(=O)C(c3ccccc3)S2)c(OC)c1 (stereo not given)	M5 PAM 18
COc1ccc(NC(=O)C2CCC(N3C(=O)C4C5C=CC(C5)C4C3=O)CC2)cc1 (stereo not given)	none
CC(=O)Nc1ccc(S(=O)(=O)NCc2ccc(C(=O)NCCN(C)Cc3ccccc3)cc2)cc1	none
COc1ccc(C2SCC(=O)N2c2ccc(OC)cc2)cc1 (stereo not given)	none
CCCS(=O)(=O)NC(=O)C1(C)CCCN(C(=O)c2cc(F)cc(F)c2)C1 (stereo not given)	none
COc1ccc(-c2cc(C(=O)Nc3cc(OC)cc(C(=O)Nc4cccc(C(F)(F)F)c4)c3)[nH]n2)cc1	M1 antag 41!
OC(COC(c1ccccc1)c1ccccc1)CN1CCOCC1 (stereo not given)	none
O=C1Nc2ccccc2/C1=N\N=C\C1=C(N2CCOCC2)C(=C\c2ccccc2)/CC1	M1 antag 30
Cc1ccc(C(=O)NC(=S)NNC(=O)c2ccccc2O)cc1	none
COc1cccc(C2c3[nH]c4ccccc4c3CCN2Cc2cnc(C)s2)c1OC (stereo not given)	M1 antag 35
Cc1ccc2cc(NC(=O)C3(C)CCN3CC(C)C)ccc2n1 (stereo not given)	none
CC(=O)Nc1cccc(-c2ccnc3c2CC(C)(C(=O)NCCc2ccccc2)O3)c1 (stereo not given)	none
CCN(CC)C(=O)CSc1nc2ccccc2c(=O)n1CC	none
c1ccc(CNc2nc(NCc3ccccc3)c3ccccc3n2)cc1	M5 antag 39
Cc1cc(C)cc(N(CCC#N)C(=O)COC(=O)C2CCN(c3ccc(C(F)(F)F)cn3)CC2)c1	M1 antag 30
COc1ccccc1CNC(=O)C1=CCN(S(=O)(=O)c2ccc(C)cc2)CC1	M5 PAM 19
Cc1ccc(N(CC(=O)NCc2ccc(F)cc2)C(=O)c2csnn2)c(C)c1	none
C[C@@H](c1ccccc1)N1C[C@H](COCc2ccccc2)Oc2cc(N3CC[C@H](N(C)C)C3)ccc2S1(=O)=O	none (no result: CHRM1 agonist, M1 antag, M1 PAM)
COc1ccccc1CNC(=O)C[C@@H]1C[C@H]2c3cc(N(C)C)ccc3O[C@H]2[C@H](CO)O1	none
C[C@H](CO)N1C[C@H](C)[C@@H](CN(C)S(=O)(=O)c2cccc(C#N)c2)OCc2cn(nn2)CCCC1=O	none
CCN(CC)CCOC(=O)C1(c2ccc([N+](=O)[O-])cc2)CCCC1	M5 antag 84, M1 antag 96
